Assay results published in ChEMBL document CHEMBL4020710, “Discovery and evaluation of the hybrid of bromophenol and saccharide as potent and selective protein tyrosine phosphatase 1B inhibitors” (Eur J Med Chem, 2017).
Activity calls are given as the source filed them. The calls are words filed in the database; no cut-off is given here.

Assays:
[1] = target: T1, Tyrosine-protein phosphatase non-receptor type 1 (Homo sapiens) (UniProt P18031); assay: Inhibition of recombinant PTP1B (unknown origin) at 10 uM using p-NPP as substrate after 30 mins by UV-spectroscopic analysis
T1 sequence (whole entry): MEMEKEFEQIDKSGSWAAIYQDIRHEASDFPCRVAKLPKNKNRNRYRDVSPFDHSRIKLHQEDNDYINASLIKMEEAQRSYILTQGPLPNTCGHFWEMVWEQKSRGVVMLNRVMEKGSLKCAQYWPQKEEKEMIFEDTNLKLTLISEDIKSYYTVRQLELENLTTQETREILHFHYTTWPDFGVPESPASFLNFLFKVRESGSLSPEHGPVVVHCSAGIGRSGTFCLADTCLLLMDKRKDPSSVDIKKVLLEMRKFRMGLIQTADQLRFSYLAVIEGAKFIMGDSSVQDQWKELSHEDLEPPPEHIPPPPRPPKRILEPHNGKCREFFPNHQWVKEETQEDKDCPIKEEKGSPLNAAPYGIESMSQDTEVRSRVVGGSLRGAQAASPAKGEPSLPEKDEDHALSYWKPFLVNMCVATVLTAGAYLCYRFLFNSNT

[2] = target: T2, Tyrosine-protein phosphatase non-receptor type 1 (Homo sapiens, UniProt P18031); assay: Inhibition of recombinant PTP1B (unknown origin) using p-NPP as substrate after 30 mins by UV-spectroscopic analysis
T2 sequence (P18031 whole entry): T1 sequence (whole entry)

[3] = target: T1, Tyrosine-protein phosphatase non-receptor type 1 (Homo sapiens); assay: Binding affinity to human PTP1B (1 to 321 residues) at 50 uM by SPR assay
[4] = target: T3, Tyrosine-protein phosphatase non-receptor type 1 (Mus musculus) (UniProt P35821); assay: Inhibition of PTP1B in mouse C2C12 cells assessed as increase in IRbeta phosphorylation at Y1146 residues in mouse C2C12 cells at 0.1 to 1 uM after 8 hrs by Western blot analysis; assay type: cell-based
T3 sequence (whole entry): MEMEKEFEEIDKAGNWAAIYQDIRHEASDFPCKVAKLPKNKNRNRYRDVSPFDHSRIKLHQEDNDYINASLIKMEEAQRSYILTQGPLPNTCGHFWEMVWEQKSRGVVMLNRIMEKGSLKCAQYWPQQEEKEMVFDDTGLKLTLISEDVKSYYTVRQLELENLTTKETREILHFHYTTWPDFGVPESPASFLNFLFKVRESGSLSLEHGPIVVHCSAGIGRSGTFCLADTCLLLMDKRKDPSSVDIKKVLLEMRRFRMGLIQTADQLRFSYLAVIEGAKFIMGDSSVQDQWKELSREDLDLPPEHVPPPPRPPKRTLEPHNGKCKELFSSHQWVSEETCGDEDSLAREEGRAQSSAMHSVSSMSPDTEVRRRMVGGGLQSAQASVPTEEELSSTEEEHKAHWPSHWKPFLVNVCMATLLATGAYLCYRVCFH

[5] = target: T4, Tyrosine-protein phosphatase non-receptor type 2 (Homo sapiens, UniProt P17706); assay: Inhibition of TCPTP (unknown origin)
T4 sequence (P17706 whole entry): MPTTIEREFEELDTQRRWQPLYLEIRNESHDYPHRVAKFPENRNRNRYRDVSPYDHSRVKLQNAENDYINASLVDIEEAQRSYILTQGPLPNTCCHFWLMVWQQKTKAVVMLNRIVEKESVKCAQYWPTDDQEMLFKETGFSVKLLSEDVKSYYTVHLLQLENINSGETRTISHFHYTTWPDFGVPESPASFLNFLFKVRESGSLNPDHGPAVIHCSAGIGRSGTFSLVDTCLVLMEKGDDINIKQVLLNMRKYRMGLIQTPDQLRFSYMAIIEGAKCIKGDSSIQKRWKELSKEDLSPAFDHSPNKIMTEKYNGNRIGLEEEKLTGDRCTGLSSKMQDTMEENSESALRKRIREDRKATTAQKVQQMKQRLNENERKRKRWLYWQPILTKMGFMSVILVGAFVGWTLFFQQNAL

[6] = target: T5, Receptor-type tyrosine-protein phosphatase F (Homo sapiens, UniProt P10586); assay: Inhibition of PTPLAR (unknown origin)
T5 sequence (P10586 whole entry): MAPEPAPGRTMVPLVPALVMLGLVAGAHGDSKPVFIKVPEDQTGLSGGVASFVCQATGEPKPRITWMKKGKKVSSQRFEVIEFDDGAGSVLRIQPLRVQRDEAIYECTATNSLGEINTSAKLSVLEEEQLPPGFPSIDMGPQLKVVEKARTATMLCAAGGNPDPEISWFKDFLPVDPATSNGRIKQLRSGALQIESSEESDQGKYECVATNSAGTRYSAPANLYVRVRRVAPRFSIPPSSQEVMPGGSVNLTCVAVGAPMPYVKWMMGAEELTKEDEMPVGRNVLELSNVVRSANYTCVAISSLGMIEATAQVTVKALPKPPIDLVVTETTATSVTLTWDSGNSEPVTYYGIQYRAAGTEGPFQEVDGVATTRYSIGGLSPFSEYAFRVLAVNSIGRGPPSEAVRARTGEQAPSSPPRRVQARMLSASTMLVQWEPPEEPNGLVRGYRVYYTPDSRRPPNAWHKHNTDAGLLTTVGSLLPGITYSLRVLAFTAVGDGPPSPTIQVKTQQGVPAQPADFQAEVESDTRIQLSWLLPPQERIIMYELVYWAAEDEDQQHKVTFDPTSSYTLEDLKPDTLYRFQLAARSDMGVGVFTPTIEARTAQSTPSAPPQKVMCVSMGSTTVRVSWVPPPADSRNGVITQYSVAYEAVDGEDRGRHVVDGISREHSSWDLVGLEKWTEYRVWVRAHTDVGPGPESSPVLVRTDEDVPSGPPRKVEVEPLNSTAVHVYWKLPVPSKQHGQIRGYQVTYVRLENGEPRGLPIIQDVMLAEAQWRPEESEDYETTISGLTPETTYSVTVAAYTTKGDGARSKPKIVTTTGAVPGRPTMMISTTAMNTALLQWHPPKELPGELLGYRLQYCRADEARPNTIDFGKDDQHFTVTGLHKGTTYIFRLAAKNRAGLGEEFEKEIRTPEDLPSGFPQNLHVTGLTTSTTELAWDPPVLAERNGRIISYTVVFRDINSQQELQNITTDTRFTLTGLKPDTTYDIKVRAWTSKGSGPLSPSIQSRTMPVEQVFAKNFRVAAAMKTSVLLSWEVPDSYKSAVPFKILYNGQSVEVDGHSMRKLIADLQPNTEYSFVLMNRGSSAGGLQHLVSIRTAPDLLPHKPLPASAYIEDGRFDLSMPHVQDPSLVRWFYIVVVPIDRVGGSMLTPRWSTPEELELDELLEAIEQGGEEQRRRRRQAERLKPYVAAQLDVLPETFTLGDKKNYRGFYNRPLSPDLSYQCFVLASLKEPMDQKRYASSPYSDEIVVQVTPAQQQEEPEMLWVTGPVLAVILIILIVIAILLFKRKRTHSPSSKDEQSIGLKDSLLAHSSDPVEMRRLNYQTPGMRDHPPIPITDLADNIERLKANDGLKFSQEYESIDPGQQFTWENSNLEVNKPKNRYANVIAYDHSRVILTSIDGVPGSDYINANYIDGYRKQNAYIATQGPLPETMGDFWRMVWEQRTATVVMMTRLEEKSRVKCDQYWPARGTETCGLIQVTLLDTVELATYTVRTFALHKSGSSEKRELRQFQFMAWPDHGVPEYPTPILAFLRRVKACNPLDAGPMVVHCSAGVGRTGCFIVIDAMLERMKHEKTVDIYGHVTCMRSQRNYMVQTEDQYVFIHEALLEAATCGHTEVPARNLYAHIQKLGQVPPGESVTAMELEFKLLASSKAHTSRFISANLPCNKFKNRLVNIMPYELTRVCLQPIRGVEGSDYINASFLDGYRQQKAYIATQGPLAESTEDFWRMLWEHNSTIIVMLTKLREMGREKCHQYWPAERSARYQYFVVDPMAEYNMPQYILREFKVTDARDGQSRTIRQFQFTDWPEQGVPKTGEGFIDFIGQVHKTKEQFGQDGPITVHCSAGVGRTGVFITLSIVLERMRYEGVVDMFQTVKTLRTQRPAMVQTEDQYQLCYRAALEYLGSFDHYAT

[7] = target: T3, Tyrosine-protein phosphatase non-receptor type 1 (Mus musculus); assay: Inhibition of PTP1B in mouse C2C12 cells assessed as increase in Akt phosphorylation at S473 residues in mouse C2C12 cells at 0.1 to 1 uM after 8 hrs by Western blot analysis; assay type: cell-based
[8] = target: T1, Tyrosine-protein phosphatase non-receptor type 1 (Homo sapiens); assay: Competitive inhibition of PTP1B (unknown origin) using p-NPP as substrate after 30 mins by Lineweaver-Burk plot analysis
[9] = target: T5, Receptor-type tyrosine-protein phosphatase F; assay: Inhibition of PTPLAR (unknown origin) at 20 ug/ml
C2C12 [10] = assay: Effect on total IRbeta in mouse C2C12 cells at 0.1 to 1 uM after 8 hrs by Western blot analysis; assay type: ADME, cell-based; details: c2c12, 8 h
[11] = target: T3, Tyrosine-protein phosphatase non-receptor type 1 (Mus musculus); assay: Inhibition of PTP1B in mouse C2C12 cells assessed as increase in IRS1 phosphorylation at Y632 residues at 0.25 to 1 uM after 8 hrs by Western blot analysis; assay type: cell-based
C2C12 (Mus musculus) = assay: Drug absorption in mouse C2C12 myotubes assessed per million cells at 10 uM after 8 hrs by HPLC analysis; details: c2c12, 8 h
[12] = Drug uptake in mouse C2C12 cells at 10 uM after 8 hrs by HPLC analysis; assay type: ADME, cell-based; details: c2c12, 8 h
In short: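 C2C12 myotubes were exposed to 10 μM for 8 h, with DMSO-treated cells as the control. The medium was then removed and the cells disrupted. An equal amount of internal standard was added, cell debris was removed by filtration, and intracellular compound was quantified by HPLC.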

[13] = target: T6, Tyrosine-protein phosphatase non-receptor type 11 (Homo sapiens, UniProt Q06124); assay: Inhibition of SHP2 (unknown origin)
T6 sequence (Q06124 whole entry): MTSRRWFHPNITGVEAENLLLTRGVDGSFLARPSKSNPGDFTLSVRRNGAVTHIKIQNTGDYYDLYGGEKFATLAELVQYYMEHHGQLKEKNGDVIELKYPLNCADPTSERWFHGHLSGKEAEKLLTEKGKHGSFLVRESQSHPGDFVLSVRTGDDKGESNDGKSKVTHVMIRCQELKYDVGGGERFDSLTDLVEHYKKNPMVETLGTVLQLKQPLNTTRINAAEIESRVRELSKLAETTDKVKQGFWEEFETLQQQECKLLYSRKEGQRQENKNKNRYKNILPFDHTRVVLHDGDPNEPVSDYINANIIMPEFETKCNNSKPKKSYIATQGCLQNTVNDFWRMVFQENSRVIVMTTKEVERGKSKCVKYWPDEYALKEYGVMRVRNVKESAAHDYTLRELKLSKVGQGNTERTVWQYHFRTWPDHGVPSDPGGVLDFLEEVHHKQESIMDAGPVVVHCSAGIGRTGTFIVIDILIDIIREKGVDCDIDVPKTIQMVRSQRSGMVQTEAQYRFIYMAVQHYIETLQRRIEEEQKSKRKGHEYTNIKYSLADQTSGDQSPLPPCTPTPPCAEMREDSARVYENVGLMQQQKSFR

Homo sapiens = organism: Homo sapiens; assay: Selectivity ratio of IC50 for TCPTP (unknown origin) to IC50 for recombinant PTP1B (unknown origin)
C2C12 [14] = assay: Effect on total Akt in mouse C2C12 cells at 0.1 to 1 uM after 8 hrs by Western blot analysis; assay type: ADME, cell-based; details: c2c12, 8 h

| Compound | inhibition [1] | IC50 [2] | further results |
| --- | --- | --- | --- |
| CC(C)(C)[Si](C)(C)Oc1cc(C(=O)OCC(COC(=O)c2cc(Br)c(O[Si](C)(C)C(C)(C)C)c(O[Si](C)(C)C(C)(C)C)c2)OC(=O)c2cc(Br)c(O[Si](C)(C)C(C)(C)C)c(O[Si](C)(C)C(C)(C)C)c2)cc(Br)c1O[Si](C)(C)C(C)(C)C | 12% |  |  |
| COc1cc(C(=O)OCCOC(=O)c2cc(Br)c(OC)c(OC)c2)cc(Br)c1OC |  | > 20 µM |  |
| O=C(OCC(COC(=O)c1ccc(O)c(O)c1)OC(=O)c1ccc(O)c(O)c1)c1ccc(O)c(O)c1 |  | 12.3 µM |  |
| COc1cc(C(=O)OCCOC(=O)c2cc(Br)c(O)c(OC)c2)cc(Br)c1O |  | > 20 µM |  |
| COc1cc(C(=O)OC2OC[C@@H](OC(=O)c3cc(Br)c(OC)c(OC)c3)[C@H](OC(=O)c3cc(Br)c(OC)c(OC)c3)[C@H]2OC(=O)c2cc(Br)c(OC)c(OC)c2)cc(Br)c1OC (single isomer, unassigned) |  | 1.11 µM | Activity [3]: inactive |
| O=C(OCCOC(=O)c1ccc(O)c(O)c1)c1ccc(O)c(O)c1 |  | > 20 µM |  |
| COc1cc(C(=O)OC[C@H]2OC(OC(=O)c3cc(Br)c(OC)c(OC)c3)[C@H](OC(=O)c3cc(Br)c(OC)c(OC)c3)[C@@H]2OC(=O)c2cc(Br)c(OC)c(OC)c2)cc(Br)c1OC (stereo not given in full) |  | 3.41 µM |  |
| O=C(OC[C@H]1OC(OC(=O)c2ccc(O)c(O)c2)[C@H](OC(=O)c2ccc(O)c(O)c2)[C@@H]1OC(=O)c1ccc(O)c(O)c1)c1ccc(O)c(O)c1 (stereo not given in full) |  | 2.2 µM |  |
| COc1cc(C(=O)OC[C@H]2OC(OC(=O)c3cc(Br)c(O)c(OC)c3)[C@H](OC(=O)c3cc(Br)c(O)c(OC)c3)[C@@H]2OC(=O)c2cc(Br)c(O)c(OC)c2)cc(Br)c1O (stereo not given in full) |  | 1.5 µM |  |
| COc1cc(C(=O)OCC(COC(=O)c2cc(Br)c(OC)c(OC)c2)OC(=O)c2cc(Br)c(OC)c(OC)c2)cc(Br)c1OC |  | > 20 µM | Activity [3]: inactive |
| O=C(OC[C@H]1OC(OC(=O)c2cc(O)c(O)c(Br)c2)[C@H](OC(=O)c2cc(O)c(O)c(Br)c2)[C@@H]1OC(=O)c1cc(O)c(O)c(Br)c1)c1cc(O)c(O)c(Br)c1 (stereo not given in full) | 96.4% | 0.19 µM | inhibition [4]: Active; IC50 [5]: 5.94 µM; IC50 [6]: Not Active; inhibition [7]: Active; inhibition [8]: Active; inhibition [9]: < 25%; Activity (C2C12 [10]): Non-Toxic; inhibition [11]: Active; Drug absorption (C2C12 (Mus musculus)): 74 pmol; Drug uptake [12]: 36.9%; IC50 [13]: 15.9 µM; Activity [3]: Active; Ratio IC50 (Homo sapiens): 32; Activity (C2C12 [14]): Non-Toxic |
| O=C(OCCOC(=O)c1cc(O)c(O)c(Br)c1)c1cc(O)c(O)c(Br)c1 | 25% |  |  |
| COc1cc(C(=O)O[C@@H]2OC[C@@H](OC(=O)c3cc(Br)c(O)c(OC)c3)[C@H](OC(=O)c3cc(Br)c(O)c(OC)c3)[C@H]2OC(=O)c2cc(Br)c(O)c(OC)c2)cc(Br)c1O |  | 0.75 µM |  |
| O=C(OC1OC[C@@H](OC(=O)c2ccc(O)c(O)c2)[C@H](OC(=O)c2ccc(O)c(O)c2)[C@H]1OC(=O)c1ccc(O)c(O)c1)c1ccc(O)c(O)c1 (stereo not given in full) |  | 3 µM |  |
| CC(C)(C)[Si](C)(C)Oc1cc(C(=O)O)cc(Br)c1O[Si](C)(C)C(C)(C)C | 24.2% |  |  |
| CC(C)(C)[Si](C)(C)Oc1cc(C(=O)OC[C@H]2OC(OC(=O)c3cc(Br)c(O[Si](C)(C)C(C)(C)C)c(O[Si](C)(C)C(C)(C)C)c3)[C@H](OC(=O)c3cc(Br)c(O[Si](C)(C)C(C)(C)C)c(O[Si](C)(C)C(C)(C)C)c3)[C@@H]2OC(=O)c2cc(Br)c(O[Si](C)(C)C(C)(C)C)c(O[Si](C)(C)C(C)(C)C)c2)cc(Br)c1O[Si](C)(C)C(C)(C)C (stereo not given in full) | 43.6% |  |  |
| O=C(O[C@@H]1OC[C@@H](OC(=O)c2cc(O)c(O)c(Br)c2)[C@H](OC(=O)c2cc(O)c(O)c(Br)c2)[C@H]1OC(=O)c1cc(O)c(O)c(Br)c1)c1cc(O)c(O)c(Br)c1 | 99% | 0.2 µM |  |
| COc1cc(C(=O)OCC(COC(=O)c2cc(Br)c(O)c(OC)c2)OC(=O)c2cc(Br)c(O)c(OC)c2)cc(Br)c1O |  | 8.45 µM |  |
| CC(C)(C)[Si](C)(C)Oc1cc(C(=O)OCCOC(=O)c2cc(Br)c(O[Si](C)(C)C(C)(C)C)c(O[Si](C)(C)C(C)(C)C)c2)cc(Br)c1O[Si](C)(C)C(C)(C)C | 32.8% |  |  |
| CC(C)(C)[Si](C)(C)Oc1cc(C(=O)OC2OC[C@@H](OC(=O)c3cc(Br)c(O[Si](C)(C)C(C)(C)C)c(O[Si](C)(C)C(C)(C)C)c3)[C@H](OC(=O)c3cc(Br)c(O[Si](C)(C)C(C)(C)C)c(O[Si](C)(C)C(C)(C)C)c3)[C@H]2OC(=O)c2cc(Br)c(O[Si](C)(C)C(C)(C)C)c(O[Si](C)(C)C(C)(C)C)c2)cc(Br)c1O[Si](C)(C)C(C)(C)C (stereo not given in full) | 41.9% |  |  |
| O=C(OCC(COC(=O)c1cc(O)c(O)c(Br)c1)OC(=O)c1cc(O)c(O)c(Br)c1)c1cc(O)c(O)c(Br)c1 | 95.5% | 0.24 µM | IC50 [5]: 1.98 µM; IC50 [6]: Not Active; inhibition [9]: < 25%; IC50 [13]: 4.53 µM; Ratio IC50 (Homo sapiens): 8 |
